K data for 16 compounds are collected here from ChEMBL document CHEMBL1124296, “Molecular basis for bleomycin amplification: conformational and stereoelectronic effects in unfused amplifiers” (J Med Chem, 1988).

The subject of this test is Calf thymus DNA. Kind of test: Binding constant to DNA measured spectrophotometrically. It is filed as nucleic-acid assay. Particulars: Bos taurus. The method in brief: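 Calf thymus DNA, stripped of residual protein and dialyzed into PIPES 00 buffer (0.01 M PIPES, 0.001 M EDTA, NaOH to pH 7.00, [Na⁺] 0.019 M). DNA-P concentration was read at 260 nm with ε 6600 M⁻¹ cm⁻¹. Equilibrium binding constants were obtained spectrophotometrically by an earlier-reported procedure.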
`CSc1cc(-c2cccs2)nc(NCCN(C)C)n1` returned a K of 13700 M⁻¹.

`CN(C)CCNc1nccc(-c2nccs2)n1` showed a K of 3900 M⁻¹.

`Cc1cnc(SCCN(C)C)nc1-c1cccs1` returned a K of 48000 M⁻¹.

On to `Cc1cc(-c2cccs2)nc(SCCN(C)C)n1`, for which the K amounted to 24800 M⁻¹.

The compound `CSc1nc(NCCN(C)C)cc(-c2cccs2)n1` yielded a K of 6800 M⁻¹.

As to `CN(C)CCOc1cccc(-c2ccccc2)c1`, the K came to 3000 M⁻¹.

`CN(C)CCSc1nccc(-c2cccn2C)n1` yielded a K of 10100 M⁻¹.

Compound `CN(C)CCSc1nccc(-c2ccco2)n1` returned a K of 3500 M⁻¹.

Consider `CN(C)CCSc1nccc(-c2cccs2)n1`, for which the K was 18700 M⁻¹.

Compound `CN(C)CCOc1ccccc1-c1ccccc1` displayed a K of 3000 M⁻¹.

In turn, `CN(C)CCNc1nccc(-c2cccs2)n1` yielded a K of 4400 M⁻¹.

For the compound `CN(C)CCSc1nccc(-c2nccs2)n1`, the K amounted to 9250 M⁻¹.

`CN(C)CCSc1nccc(-c2ccccc2)n1` returned a K of 8600 M⁻¹.

`Cc1ccnc(-c2cc(COCCN(C)C)ccn2)c1`: the K came to 3000 M⁻¹.

The compound `CN(C)CCOc1nccc(-c2cccs2)n1` registered a K of 3400 M⁻¹.

In turn, `CN(C)CCOc1ccc(-c2ccccc2)cc1` displayed a K of 3000 M⁻¹.
